Data reported in ChEMBL document CHEMBL3351600, “Sulfur, selenium and tellurium pseudopeptides: synthesis and biological evaluation” (Bioorg Med Chem, 2014).

Assays:
A498 = assay: Growth inhibition of human A498 cells after 48 hrs; type: functional; settings: A498, 48 h
Method in brief: (§1)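 NCI-60 human tumour cell line panel screen run at the US National Cancer Institute under its standard cytotoxicity protocol. It covers leukaemia, NSCLC, colon, CNS, melanoma, ovarian, renal, prostate and breast lines. An initial single-dose test was followed by five-dose testing with 48 h compound exposure.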

[1] = Growth inhibition of human EKVX cells after 48 hrs; type: functional; method in brief: as §1
A549 = assay: Growth inhibition of human A549/ATCC cells after 48 hrs; type: functional; settings: A549, 48 h; method in brief: as §1
NCI-H322M = assay: Growth inhibition of human NCI-H322M cells after 48 hrs; type: functional; method in brief: as §1
786-0 = assay: Growth inhibition of human 786-0 cells after 48 hrs; type: functional; settings: 786-0, 48 h; method in brief: as §1
Klebsiella pneumoniae = assay: Antimicrobial activity against Klebsiella pneumoniae assessed as inhibition at 20 ug/6 mm disk after 1 to 2 days by agar diffusion assay; type: functional
Method in brief: (§2)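 Standard agar diffusion: 6-mm paper disks loaded with 20 µg of compound were placed on inoculated plates. Inhibition-zone diameter (mm) was read after 1 and 2 days of growth.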

[2] = Growth inhibition of human OVCAR3 cells after 48 hrs; type: functional; settings: OVCAR-3, 48 h; method in brief: as §1
[3] = Growth inhibition of human OVCAR5 cells after 48 hrs; type: functional; settings: OVCAR-5, 48 h; method in brief: as §1
MCF7 = assay: Cytotoxicity against human MCF7 cells assessed as cell viability after 24 hrs incubation by MTT assay; type: functional, cell-based; settings: MCF7, 24 h
Method in brief: (§3)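 Cell lines came from DSMZ; primary human fibroblasts served as non-cancer controls. Cells were grown in medium with 10% FCS, seeded at 50,000 cells/ml, and grown 2 days at 37 °C, 10% CO2. Serial dilutions were then added for 24 h. MTT (final 0.5 mg/ml) was added for 2 h. Formazan was pelleted, PBS-washed, dissolved in isopropanol/0.4% HCl and read at 590 nm. Two parallel experiments were run. IC50 was taken as the concentration giving 50% of untreated-control absorbance.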

SK-MEL-5 = assay: Growth inhibition of human SK-MEL-5 cells after 48 hrs; type: functional; settings: SK-MEL-5, 48 h
Method in brief: (§4)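 Run by the NCI 58-cell-line screen under its standard cytotoxicity protocol. Compounds were first tested at a single dose, then at five doses. Cells were exposed to compound for 48 h.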

A-431 = assay: Cytotoxicity against human A431 cells assessed as cell viability after 24 hrs incubation by MTT assay; type: functional, cell-based; settings: A-431, 24 h; method in brief: as §3
T47D = assay: Growth inhibition of human T47D cells after 48 hrs; type: functional; method in brief: as §4
HOP-62 = assay: Growth inhibition of human HOP62 cells after 48 hrs; type: functional; settings: HOP-62, 48 h; method in brief: as §1
[4] = Growth inhibition of human RPMI8226 cells after 48 hrs; type: functional; settings: RPMI-8226, 48 h; method in brief: as §1
SNB-75 = assay: Growth inhibition of human SNB75 cells after 48 hrs; type: functional; settings: SNB-75, 48 h; method in brief: as §4
TK-10 = assay: Growth inhibition of human TK10 cells after 48 hrs; type: functional; settings: TK-10, 48 h; method in brief: as §4
[5] = Growth inhibition of human COLO205 cells after 48 hrs; type: functional; settings: COLO 205, 48 h; method in brief: as §1
K562 = assay: Growth inhibition of human K562 cells after 48 hrs; type: functional; settings: K562, 48 h; method in brief: as §1
MDA-MB-435 = assay: Growth inhibition of human MDA-MB-435 cells after 48 hrs; type: functional; settings: MDA-MB-435, 48 h; method in brief: as §1
[6] = Growth inhibition of human HCT15 cells after 48 hrs; type: functional; settings: HCT-15, 48 h; method in brief: as §1
NCI-H226 = assay: Growth inhibition of human NCI-H226 cells after 48 hrs; type: functional; settings: NCI-H226, 48 h; method in brief: as §1
Saccharomyces cerevisiae = assay: Antimicrobial activity against Saccharomyces cerevisiae assessed as inhibition at 20 ug/6 mm disk after 1 to 2 days by agar diffusion assay; type: functional; method in brief: as §2
HL-60(TB) = assay: Growth inhibition of human HL-60(TB) cells after 48 hrs; type: functional; settings: HL-60, 48 h; method in brief: as §1
[7] = Growth inhibition of human HOP92 cells after 48 hrs; type: functional; settings: HOP-92, 48 h; method in brief: as §1
[8] = Growth inhibition of human MOLT4 cells after 48 hrs; type: functional; settings: MOLT-4, 48 h; method in brief: as §1
SW-620 = assay: Growth inhibition of human SW620 cells after 48 hrs; type: functional; settings: SW-620, 48 h; method in brief: as §4
[9] = Growth inhibition of human HCC2998 cells after 48 hrs; type: functional; settings: HCC 2998, 48 h; method in brief: as §1
[10] = Growth inhibition of human SF295 cells after 48 hrs; type: functional; settings: SF-295, 48 h; method in brief: as §1
KM12 = assay: Growth inhibition of human KM12 cells after 48 hrs; type: functional; settings: KM12, 48 h; method in brief: as §1
Aspergillus niger = assay: Antimicrobial activity against Aspergillus niger assessed as inhibition at 20 ug/6 mm disk after 1 to 2 days by agar diffusion assay; type: functional; method in brief: as §2
DU-145 = assay: Growth inhibition of human DU145 cells after 48 hrs; type: functional; settings: DU-145, 48 h; method in brief: as §1
[11] = Growth inhibition of human LOXIMVI cells after 48 hrs; type: functional; settings: LOX IMVI; method in brief: as §1
[12] = read-out: pLC50 (the source's name) (converted)

Compound: CC1=C(SCCC(=O)OCC(=O)NCCC[Te]c2ccccc2)C(=O)c2ccccc2C1=O
- GI50 (A498): 2 µM
- LC50 (A498): 30.2 µM
- TGI (A498; read-out: pTGI (converted)): 7.41 µM
- GI50 [1]: 1.12 µM
- CC50 [1, 12]: 53.7 µM
- TGI ([1]; read-out: pTGI (converted)): 10.5 µM
- GI50 (A549): 1.29 µM
- CC50 (A549; [12]): > 100 µM
- TGI (A549; read-out: pTGI (converted)): 3.63 µM
- GI50 (NCI-H322M): 2.88 µM
- CC50 (NCI-H322M; [12]): 83.2 µM
- TGI (NCI-H322M; read-out: pTGI (converted)): 12.6 µM
- GI50 (786-0): 2.69 µM
- LC50 (786-0): 29.5 µM
- TGI (786-0; read-out: pTGI (converted)): 8.32 µM
- diameter of the inhibition zone (DIZ) (Klebsiella pneumoniae): 13 mm
- GI50 [2]: 2.63 µM
- CC50 [2, 12]: 15.5 µM
- TGI ([2]; read-out: pTGI (converted)): 5.5 µM
- GI50 [3]: 2.75 µM
- LC50 [3]: 38 µM
- TGI ([3]; read-out: pTGI (converted)): 8.51 µM
- IC50 (MCF7): 12 µM
- GI50 (SK-MEL-5): 1.29 µM
- CC50 (SK-MEL-5; [12]): 5.25 µM
- TGI (SK-MEL-5; read-out: pTGI (converted)): 2.63 µM
- IC50 (A-431): 1 µM
- GI50 (T47D): 2 µM
- LC50 (T47D): > 100 µM
- TGI (T47D; read-out: pTGI (converted)): 5.75 µM
- GI50 (HOP-62): 1.91 µM
- CC50 (HOP-62; [12]): 23.4 µM
- TGI (HOP-62; read-out: pTGI (converted)): 5.5 µM
- GI50 [4]: 2.57 µM
- CC50 [4, 12]: > 100 µM
- TGI ([4]; read-out: pTGI (converted)): 9.33 µM
- GI50 (SNB-75): 1.48 µM
- CC50 (SNB-75; [12]): 24.5 µM
- TGI (SNB-75; read-out: pTGI (converted)): 5.89 µM
- GI50 (TK-10): 3.8 µM
- LC50 (TK-10): 38 µM
- TGI (TK-10; read-out: pTGI (converted)): 12.9 µM
- GI50 [5]: 1.91 µM
- CC50 [5, 12]: 8.91 µM
- TGI ([5]; read-out: pTGI (converted)): 4.17 µM
- GI50 (K562): 3.55 µM
- CC50 (K562; [12]): > 100 µM
- TGI (K562; read-out: pTGI (converted)): 34.7 µM
- GI50 (MDA-MB-435): 4.27 µM
- CC50 (MDA-MB-435; [12]): 57.5 µM
- TGI (MDA-MB-435; read-out: pTGI (converted)): 15.8 µM
- GI50 [6]: 2.57 µM
- CC50 [6, 12]: 77.6 µM
- TGI ([6]; read-out: pTGI (converted)): 12 µM
- GI50 (NCI-H226): 1.29 µM
- CC50 (NCI-H226; [12]): 6.61 µM
- TGI (NCI-H226; read-out: pTGI (converted)): 2.88 µM
- Retention_time: 0.928 min
- diameter of the inhibition zone (DIZ) (Saccharomyces cerevisiae): 0 mm
- GI50 (HL-60(TB)): 2.57 µM
- CC50 (HL-60(TB); [12]): > 100 µM
- TGI (HL-60(TB); read-out: pTGI (converted)): 7.24 µM
- GI50 [7]: 1.58 µM
- CC50 [7, 12]: 19.5 µM
- TGI ([7]; read-out: pTGI (converted)): 4.9 µM
- GI50 [8]: 3.16 µM
- CC50 [8, 12]: > 100 µM
- TGI ([8]; read-out: pTGI (converted)): 9.77 µM
- GI50 (SW-620): 3.98 µM
- CC50 (SW-620; [12]): 60.3 µM
- TGI (SW-620; read-out: pTGI (converted)): 17 µM
- GI50 [9]: 1.82 µM
- CC50 [9, 12]: 13.5 µM
- TGI ([9]; read-out: pTGI (converted)): 4.57 µM
- GI50 [10]: 1.7 µM
- CC50 [10, 12]: > 100 µM
- TGI ([10]; read-out: pTGI (converted)): 6.31 µM
- GI50 (KM12): 3.63 µM
- CC50 (KM12; [12]): 52.5 µM
- TGI (KM12; read-out: pTGI (converted)): 12.6 µM
- diameter of the inhibition zone (DIZ) (Aspergillus niger): 19 mm
- GI50 (DU-145): 3.31 µM
- LC50 (DU-145): 33.9 µM
- TGI (DU-145; read-out: pTGI (converted)): 9.12 µM
- GI50 [11]: 2.14 µM
- LC50 [11]: 75.9 µM
- TGI ([11]; read-out: pTGI (converted)): 5.37 µM
